Measured values reported in the M2OR odorant receptor database.

Columns and labels:
Details in all cases: stereoisomer not certain
[1] = target: T1, OR10J5 (Homo sapiens) (UniProt Q8NHC4)
T1 sequence (whole entry): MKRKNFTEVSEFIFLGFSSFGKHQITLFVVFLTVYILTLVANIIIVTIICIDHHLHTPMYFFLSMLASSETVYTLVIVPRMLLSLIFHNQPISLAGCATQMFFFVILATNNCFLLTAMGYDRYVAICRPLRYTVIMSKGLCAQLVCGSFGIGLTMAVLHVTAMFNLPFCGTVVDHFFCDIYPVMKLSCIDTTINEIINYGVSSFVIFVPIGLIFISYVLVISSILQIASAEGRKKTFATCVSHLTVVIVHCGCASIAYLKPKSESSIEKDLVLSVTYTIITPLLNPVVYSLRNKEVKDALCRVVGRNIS
How it was run: (§1)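 Assay methods differ from source to source, frequently being transient luciferase assays in mammalian cell lines. For each receptor–molecule pair, the label responsive (active) applies when the original authors judged the measured signal statistically different from baseline, and non-responsive (inactive) applies otherwise.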

[2] = target: T2, OR10H4 (Homo sapiens) (UniProt Q8NGA5)
T2 sequence (whole entry): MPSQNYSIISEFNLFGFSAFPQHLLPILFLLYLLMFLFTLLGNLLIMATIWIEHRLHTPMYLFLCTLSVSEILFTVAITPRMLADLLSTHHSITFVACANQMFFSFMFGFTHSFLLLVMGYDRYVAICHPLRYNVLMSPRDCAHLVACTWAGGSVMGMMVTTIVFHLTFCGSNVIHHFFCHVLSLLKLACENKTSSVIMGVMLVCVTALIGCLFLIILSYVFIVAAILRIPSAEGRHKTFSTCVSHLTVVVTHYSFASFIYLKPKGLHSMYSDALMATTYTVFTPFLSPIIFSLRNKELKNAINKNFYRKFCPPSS
How it was run: as §1

[3] = target: T3, OR10H5 (Homo sapiens) (UniProt Q8NGA6)
T3 sequence (whole entry): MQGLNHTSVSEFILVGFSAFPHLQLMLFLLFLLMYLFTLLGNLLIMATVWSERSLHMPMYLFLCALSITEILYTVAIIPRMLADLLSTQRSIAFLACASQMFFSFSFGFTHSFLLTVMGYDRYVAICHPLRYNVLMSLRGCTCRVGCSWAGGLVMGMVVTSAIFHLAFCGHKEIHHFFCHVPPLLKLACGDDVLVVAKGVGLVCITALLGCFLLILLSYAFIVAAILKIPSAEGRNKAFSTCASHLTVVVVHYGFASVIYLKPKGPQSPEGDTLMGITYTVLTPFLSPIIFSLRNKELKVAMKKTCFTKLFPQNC
How it was run: as §1

[4] = target: T4, OR10J1 (Homo sapiens) (UniProt P30954)
T4 sequence (whole entry): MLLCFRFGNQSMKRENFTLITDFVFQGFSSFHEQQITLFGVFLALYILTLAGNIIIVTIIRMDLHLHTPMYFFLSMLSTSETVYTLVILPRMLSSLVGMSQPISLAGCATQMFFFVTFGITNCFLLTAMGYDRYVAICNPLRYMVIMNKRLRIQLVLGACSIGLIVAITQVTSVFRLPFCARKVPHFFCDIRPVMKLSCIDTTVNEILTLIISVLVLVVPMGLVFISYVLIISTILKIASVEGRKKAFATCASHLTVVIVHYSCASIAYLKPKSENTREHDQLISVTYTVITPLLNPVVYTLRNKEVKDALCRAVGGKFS
How it was run: as §1

[5] = target: T5, OR10J3 (Homo sapiens) (UniProt Q5JRS4)
T5 sequence (whole entry): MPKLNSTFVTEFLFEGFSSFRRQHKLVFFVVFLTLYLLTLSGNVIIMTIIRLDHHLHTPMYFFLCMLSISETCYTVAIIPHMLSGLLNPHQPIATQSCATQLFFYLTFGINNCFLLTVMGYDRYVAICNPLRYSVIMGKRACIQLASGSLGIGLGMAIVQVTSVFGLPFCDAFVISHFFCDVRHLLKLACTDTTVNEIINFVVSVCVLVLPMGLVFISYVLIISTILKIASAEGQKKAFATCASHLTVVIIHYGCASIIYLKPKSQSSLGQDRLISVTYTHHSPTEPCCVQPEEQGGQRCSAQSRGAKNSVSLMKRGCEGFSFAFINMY
How it was run: as §1

[6] = target: T6, OR10K1 (Homo sapiens) (UniProt Q8NGX5)
T6 sequence (whole entry): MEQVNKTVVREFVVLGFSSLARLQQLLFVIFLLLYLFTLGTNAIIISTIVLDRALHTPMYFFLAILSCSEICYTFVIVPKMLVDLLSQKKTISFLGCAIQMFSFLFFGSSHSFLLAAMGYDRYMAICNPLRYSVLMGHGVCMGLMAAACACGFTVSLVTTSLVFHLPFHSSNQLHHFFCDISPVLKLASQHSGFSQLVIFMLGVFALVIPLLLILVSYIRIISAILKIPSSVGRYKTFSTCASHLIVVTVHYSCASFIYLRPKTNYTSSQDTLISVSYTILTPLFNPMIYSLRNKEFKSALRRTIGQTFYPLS
How it was run: as §1

[7] = target: T7, OR10K2 (Homo sapiens) (UniProt Q6IF99)
T7 sequence (whole entry): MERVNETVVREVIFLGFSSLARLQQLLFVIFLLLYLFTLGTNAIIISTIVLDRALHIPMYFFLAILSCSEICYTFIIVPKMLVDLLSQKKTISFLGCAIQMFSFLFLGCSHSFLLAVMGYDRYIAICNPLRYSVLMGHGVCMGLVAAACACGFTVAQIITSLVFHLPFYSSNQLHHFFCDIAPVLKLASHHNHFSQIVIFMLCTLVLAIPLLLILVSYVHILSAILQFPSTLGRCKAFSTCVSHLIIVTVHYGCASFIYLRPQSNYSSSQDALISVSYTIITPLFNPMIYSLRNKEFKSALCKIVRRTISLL
How it was run: as §1

[8] = target: T8, OR10P1 (Homo sapiens) (UniProt Q8NGE3)
T8 sequence (whole entry): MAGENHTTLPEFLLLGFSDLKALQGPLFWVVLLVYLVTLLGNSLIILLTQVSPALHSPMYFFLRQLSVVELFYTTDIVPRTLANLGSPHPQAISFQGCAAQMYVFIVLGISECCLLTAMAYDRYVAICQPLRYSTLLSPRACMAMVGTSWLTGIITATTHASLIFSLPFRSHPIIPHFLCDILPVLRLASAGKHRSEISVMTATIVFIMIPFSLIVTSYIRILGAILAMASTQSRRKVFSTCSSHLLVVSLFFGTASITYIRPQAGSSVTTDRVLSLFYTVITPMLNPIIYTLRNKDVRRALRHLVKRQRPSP
How it was run: as §1

[9] = target: T9, OR10Q1 (Homo sapiens) (UniProt Q8NGQ4)
T9 sequence (whole entry): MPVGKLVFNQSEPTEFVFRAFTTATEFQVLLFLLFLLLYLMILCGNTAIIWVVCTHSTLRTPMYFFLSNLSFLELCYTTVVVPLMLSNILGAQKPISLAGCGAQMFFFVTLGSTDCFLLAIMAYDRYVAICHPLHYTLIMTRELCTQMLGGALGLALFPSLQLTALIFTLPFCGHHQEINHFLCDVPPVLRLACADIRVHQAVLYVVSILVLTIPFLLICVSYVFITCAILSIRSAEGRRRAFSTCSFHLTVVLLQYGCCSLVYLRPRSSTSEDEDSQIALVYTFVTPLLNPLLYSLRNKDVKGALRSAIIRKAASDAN
How it was run: as §1

[10] = target: OR10J4 (Homo sapiens) (UniProt P0C629)
Sequence of OR10J4 (Homo sapiens) (P0C629 whole entry F198I): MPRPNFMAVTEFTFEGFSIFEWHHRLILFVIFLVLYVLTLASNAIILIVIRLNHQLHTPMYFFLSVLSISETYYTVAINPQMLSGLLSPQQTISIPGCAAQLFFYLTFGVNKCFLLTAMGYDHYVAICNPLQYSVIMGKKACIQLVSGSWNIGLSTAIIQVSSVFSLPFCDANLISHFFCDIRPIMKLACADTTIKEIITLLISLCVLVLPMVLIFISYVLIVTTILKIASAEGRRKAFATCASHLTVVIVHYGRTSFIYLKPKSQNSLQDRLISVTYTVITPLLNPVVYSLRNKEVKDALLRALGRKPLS
How it was run: as §1

Measured: odorant receptor agonist call

CCCCCC1=C(C)CCC1=O
inactive: [1]

CCCCCC(=O)C(C)C(C)=O (configuration not stated)
inactive: [2] | [3] | [4] | [5] | [1] | [6] | [7] | [8] | [9]

CCCCCC(S)C(C)CO (configuration not stated)
inactive: [2] | [3] | [4] | [5] | [1] | [6] | [7] | [8] | [9]

Cc1cnc(C)c(C)n1
inactive: [2] | [3] | [4] | [5] | [1] | [6] | [8] | [9]

CCC(S)C(C)CO (configuration not stated)
inactive: [2] | [3] | [4] | [5] | [1] | [6] | [7] | [8] | [9]

C=C(C)C1CCC(C)C(=O)C1 (configuration not stated)
inactive: [1]

CC1=C(O)C(=O)OC1C (configuration not stated)
inactive: [2] | [3] | [4] | [5] | [1] | [6] | [8] | [9]

CCC1OC(=O)C(O)=C1C (configuration not stated)
inactive: [2] | [3] | [4] | [5] | [1] | [6] | [8] | [9]

CC12CCC(CC1=O)C2(C)C (configuration not stated)
inactive: [1]

CC(=O)c1c(C)c([N+](=O)[O-])c(C(C)(C)C)c([N+](=O)[O-])c1C
inactive: [2] | [3] | [5] | [10] | [1] | [6] | [7] | [8] | [9]

O=C1CCOc2ccccc21
inactive: [1]

CC1=C(O)C(=O)C(C)O1 (configuration not stated)
inactive: [2] | [3] | [4] | [5] | [1] | [6] | [8] | [9]

CCCCCC(=O)CC
inactive: [1]

CC(CO)CS (configuration not stated)
inactive: [2] | [3] | [4] | [5] | [1] | [6] | [7] | [8] | [9]
